Data as given in ChEMBL document CHEMBL4715693, “Synthesis and antiviral properties of novel indole-based thiosemicarbazides and 4-thiazolidinones” (Bioorg Med Chem, 2016).

Key:
[1] = system: Vesicular stomatitis virus; experiment: Antiviral activity against Vesicular stomatitis virus infected in human HeLa cells assessed as reduction in virus-induced cytopathic effect incubated for 3 to 6 days by light microscopic analysis; type: functional, organism-based
Outline: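 CPE reduction assay: virus and serial compound dilutions added together to subconfluent HeLa (vesicular stomatitis, Coxsackie B4, respiratory syncytial) or Vero (Coxsackie B4, Sindbis, Punta Toro) cultures. Incubated 3–6 days at 37 °C. Mean ± SEM of three independent tests.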

Coxsackievirus B4 [2] = experiment: Antiviral activity against Human coxsackievirus B4 infected in human HeLa cells assessed as reduction in virus-induced cytopathic effect incubated for 3 to 6 days by light microscopic analysis; type: functional, organism-based; conditions: Enterovirus B
Outline: (§1)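 CPE reduction assay: virus and serial compound dilutions added together to subconfluent HeLa (vesicular stomatitis, Coxsackie B4, respiratory syncytial) or Vero (Coxsackie B4, Sindbis, Punta Toro) cultures. Incubated 3–6 days at 37 °C. […] Mean ± SEM of three independent tests.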

[3] = system: Respiratory syncytial virus; experiment: Antiviral activity against Respiratory syncytial virus infected in human HeLa cells assessed as reduction in virus-induced cytopathic effect incubated for 3 to 6 days by light microscopic analysis; type: functional, organism-based; outline: as §1
Human respirovirus 3 = experiment: Antiviral activity against Human parainfluenza virus 3 infected in African green monkey Vero cells assessed as reduction in virus-induced cytopathic effect incubated for 3 to 6 days by light microscopic analysis; type: functional, organism-based; conditions: Human respirovirus 3, Vero
[4] = system: Mammalian orthoreovirus 1; experiment: Antiviral activity against Mammalian orthoreovirus 1 infected in African green monkey Vero cells assessed as reduction in virus-induced cytopathic effect incubated for 3 to 6 days by light microscopic analysis; type: functional, organism-based; conditions: Mammalian orthoreovirus 1, Vero
Sindbis virus = experiment: Antiviral activity against Sindbis virus infected in African green monkey Vero cells assessed as reduction in virus-induced cytopathic effect incubated for 3 to 6 days by light microscopic analysis; type: functional, organism-based; outline: as §1
Coxsackievirus B4 [5] = experiment: Antiviral activity against Human coxsackievirus B4 infected in African green monkey Vero cells assessed as reduction in virus-induced cytopathic effect incubated for 3 to 6 days by light microscopic analysis; type: functional, organism-based; conditions: Enterovirus B; outline: as §1
Punta Toro virus = experiment: Antiviral activity against Punta Toro virus infected in African green monkey Vero cells assessed as reduction in virus-induced cytopathic effect incubated for 3 to 6 days by light microscopic analysis; type: functional, organism-based; outline: as §1
Human alphaherpesvirus 1 = experiment: Antiviral activity against Herpes simplex virus 1 infected in human HEL cells assessed as reduction in virus-induced cytopathic effect incubated for 3 to 6 days by light microscopic analysis; type: functional, cell-based; conditions: Human alphaherpesvirus 1, HEL
Human alphaherpesvirus 2 = experiment: Antiviral activity against Herpes simplex virus 2 infected in human HEL cells assessed as reduction in virus-induced cytopathic effect incubated for 3 to 6 days by light microscopic analysis; type: functional, cell-based; conditions: Human alphaherpesvirus 2, HEL
Vaccinia virus = experiment: Antiviral activity against Vaccinia virus infected in human HEL cells assessed as reduction in virus-induced cytopathic effect incubated for 3 to 6 days by light microscopic analysis; type: functional, organism-based; conditions: Orthopoxvirus vaccinia
[6] = system: Human immunodeficiency virus 1; experiment: Antiviral activity against Human immunodeficiency virus 1 infected in human MT4 cells assessed as reduction in virus-induced cytopathic effect incubated for 3 to 6 days by light microscopic analysis; type: functional, organism-based; conditions: Human immunodeficiency virus 1, MT4
[7] = system: Human immunodeficiency virus 2; experiment: Antiviral activity against Human immunodeficiency virus 2 infected in human MT4 cells assessed as reduction in virus-induced cytopathic effect incubated for 3 to 6 days by light microscopic analysis; type: functional, organism-based; conditions: Human immunodeficiency virus 2, MT4
Influenza A virus = experiment: Antiviral activity against influenza A virus infected in dog MDCK cells assessed as reduction in virus-induced cytopathic effect incubated for 3 to 6 days by light microscopic analysis; type: functional, organism-based; conditions: Influenza A virus, MDCK
Outline: (§2)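 MDCK cells, subconfluent, received influenza A or B virus together with serial compound dilutions. Incubated 3–6 days at 35 °C.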

Influenza B virus = experiment: Antiviral activity against influenza B virus infected in dog MDCK cells assessed as reduction in virus-induced cytopathic effect incubated for 3 to 6 days by light microscopic analysis; type: functional, organism-based; outline: as §2
Feline coronavirus = experiment: Antiviral activity against Feline coronavirus infected in cat CRFK cells assessed as reduction in virus-induced cytopathic effect incubated for 3 to 6 days by light microscopic analysis; type: functional, organism-based; conditions: Alphacoronavirus 1, CRFK
Felid alphaherpesvirus 1 = experiment: Antiviral activity against Feline herpesvirus infected in cat CRFK cells assessed as reduction in virus-induced cytopathic effect incubated for 3 to 6 days by light microscopic analysis; type: functional, organism-based; conditions: Felid alphaherpesvirus 1, CRFK
[8] = Cytotoxicity against human HEL cells assessed as changes in cell morphology incubated for 3 to 6 days by light microscopy; type: cell-based; conditions: time 3-6 day
Outline: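 Human embryonic lung fibroblasts incubated with serial compound dilutions alongside the antiviral assays, 37 °C, 3–6 days. Morphology inspected by light microscopy; minimal cytotoxic concentration taken as lowest concentration giving minimal morphological change.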

[9] = Cytotoxicity against cat CRFK cells assessed as reduction in cell viability incubated for 3 to 6 days by MTS assay; type: cell-based, Felis catus; conditions: time 3-6 day
Outline: (§3)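 CRFK or MT4 cells were exposed to serial compound dilutions alongside the antiviral assays for 3–6 days at 37 °C.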

MT4 = experiment: Cytotoxicity against human MT4 cells assessed as reduction in cell viability incubated for 3 to 6 days by MTS assay; type: cell-based; conditions: time 3-6 day; outline: as §3

Compound	EC50 [1] [µg/mL]	EC50 (Coxsackievirus B4 [2]) [µg/mL]	EC50 [3] [µg/mL]	EC50 (Human respirovirus 3) [µg/mL]	EC50 [4] [µg/mL]	EC50 (Sindbis virus) [µg/mL]	EC50 (Coxsackievirus B4 [5]) [µg/mL]	EC50 (Punta Toro virus) [µg/mL]	EC50 (Human alphaherpesvirus 1) [µg/mL]	EC50 (Human alphaherpesvirus 2) [µg/mL]	EC50 (Vaccinia virus)	EC50 [6] [µg/mL]	EC50 [7] [µg/mL]	EC50 (Influenza A virus) [µg/mL]	EC50 (Influenza B virus) [µg/mL]	EC50 (Feline coronavirus)	EC50 (Felid alphaherpesvirus 1)	MCC [8]	CC50 ([9]; crfk) [µg/mL]	CC50 (MT4) [µg/mL]	also measured
CCCN1C(=O)CS/C1=N\NC(=O)c1[nH]c2ccc(F)cc2c1-c1ccccc1	> 100	> 100	> 100	> 100	> 100	> 100	> 100	> 100	> 100	> 100	> 100 µg/mL	> 100	> 100	> 100	> 100	> 100 µg/mL	> 100 µg/mL	> 100 µg/mL	> 100	> 125	
C=CCN1C(=O)CS/C1=N\NC(=O)c1[nH]c2ccc(F)cc2c1-c1ccccc1	> 100	> 100	> 100	> 100	> 100	> 100	> 100	> 100	> 100	> 100	> 100 µg/mL	> 100	> 100	> 100	> 100	> 100 µg/mL	> 100 µg/mL	> 100 µg/mL	> 100	> 125	
O=c1[nH]c(=O)n([C@H]2C[C@H](O)[C@@H](CO)O2)cc1/C=C/Br [BRIVUDINE]											22 µM										
Nc1nc2c(ncn2COC(CO)CO)c(=O)[nH]1 [GANCICLOVIR]											> 100 µM					> 100 µM	7.4 µM	> 100 µM			CC50 ([9]; CRFK cells, read-out: CC50): > 100 µM
Cc1cn([C@H]2C[C@H](N=[N+]=[N-])[C@@H](CO)O2)c(=O)[nH]c1=O [ZIDOVUDINE]																				> 25	
